Data on six compounds can be found in ChEMBL document CHEMBL1122346, “Antihypertensive activity of 6-arylpyrido[2,3-d]pyrimidin-7-amine derivatives. 2. 7-Acyl amide analogues” (J Med Chem, 1983).

≈ marks a conversion by molar mass, not a printed value.

The species entered for data set [1] is Rattus norvegicus. Nature of the data set: Maximum percent decrease in blood pressure in SHR ( hour post dose in parentheses). It counts as functional.
Data set [2] has as its system Rattus norvegicus. The data set can be described thus: Antihypertensive activity in conscious spontaneously hypertensive rats 10 hr following 50 mg/kg p.o.; Range 10-20%. The data set is classed as functional. The settings on record: route oral.
Data set [3] concerns Rattus norvegicus. The data set can be described thus: Antihypertensive activity rating in conscious SHR after 18 hr post dose at 50 mg/kg (po); Range 10-20%. The data set is classed as functional.
Data set [4] concerns Rattus norvegicus. The data set can be described thus: Antihypertensive activity in conscious spontaneously hypertensive rats 2 hr following 50 mg/kg p.o.; No significant reduction. The data set is classed as functional. The settings on record: route oral.
Data set [5] deals with Rattus norvegicus. Nature of the data set: Antihypertensive activity rating in conscious SHR after 10 h post dose at 10 mg/kg (po); 0=No significant reduction. The data set is classed as functional.
Data set [6] has as its system Rattus norvegicus. Nature of the data set: Antihypertensive activity rating in conscious SHR after 2 hr post dose at 10 mg/kg (po); 0=No significant reduction. It counts as functional.
Data set [7] in a line: Solubility, determined in 0.1 N HCl. It counts as physicochemical. Particulars: read-out: S. In outline:
(§1)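 Dissolved compound was quantified by UV absorption. For the pH 7 value, the acidic solution was brought to pH 7 to give the unprotonated base, the precipitate was removed, and the supernatant was assayed again by UV.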

A short description of data set [8]: Solubility, determined in phosphate buffer at pH 7. The data set is classed as physicochemical. In outline: as §1
Data set [9] is described as follows: pKa value, measured in 67% of DMF. It counts as physicochemical. Particulars: 67% DMF. A digest of the protocol: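 Dissociation constants were found by potentiometric titration in 67% N,N-dimethylformamide/water.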
Data set [10] can be described thus: Half-life measured in 1:1 ratio of MeOH and phosphate buffer at pH 7; 15-17. It counts as ADME. The settings on record: 1:1 MeOH / phosphate buffer. A digest of the protocol: (§2)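 Hydrolytic stability was tested at room temperature on solutions of ca. 0.001-0.002%. Media were 0.1 N HCl (pH ~1.5), 50% MeOH/pH 7 phosphate buffer (pH ~8.0), and 50% MeOH/0.05 N aqueous NaOH (pH ~12.2). Changes in the UV spectrum were followed over 2 weeks.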

A short description of data set [11]: Half-life measured in 0.1 N HCl; Stable. The data set is classed as ADME. Particulars: buffer. A digest of the protocol: as §2
A short description of data set [12]: Half-life measured in 1:1 ratio of MeOH and 0.1 N NaOH. The data set is classed as ADME. Particulars: 1:1 MeOH / 0.1 N NaOH. A digest of the protocol: as §2
The test system of data set [13] is Rattus norvegicus. Nature of the data set: Antihypertensive activity rating in conscious SHR after 2 hr post dose at 50 mg/kg (po); Range 10-20%. The data set is classed as functional.
In data set [14] the test system is Rattus norvegicus. Nature of the data set: Antihypertensive activity rating in conscious SHR after 24 h post dose at 50 mg/kg (po); Range 20-30%. The data set is classed as functional.
Data set [15] has as its system Rattus norvegicus. The data set can be described thus: Antihypertensive activity rating in conscious SHR after 24-72 hr post dose at 10 mg/kg (po); Range 10-20%. It counts as functional.
The subject of data set [16] is Rattus norvegicus. Nature of the data set: Antihypertensive activity rating in conscious SHR after 10 hr post dose at 10 mg/kg (po); Range 10-20%. It counts as functional.
Data set [17] relates to Rattus norvegicus. The data set can be described thus: Antihypertensive activity rating in conscious SHR after 10 hr post dose at 50 mg/kg (po); Range 20-30%. It counts as functional.
Data set [18] in a line: pKa value, measured in 67% DMF/water.
Data set [19] in a line: Half-life measured in 1:1 ratio of MeOH and phosphate buffer at pH 7; Stable. The data set is classed as ADME. In outline: as §2
Data set [20] deals with Rattus norvegicus. Nature of the data set: Antihypertensive activity rating in conscious SHR after 24 hr post dose at 50 mg/kg (po). It counts as functional.
Data set [21] deals with Rattus norvegicus. Nature of the data set: Antihypertensive activity rating in conscious SHR after 10 hr post dose at 50 mg/kg (po). The data set is classed as functional.
Data set [22] can be described thus: Half-life measured in 0.1 N HCl (*-<5% change after 14 days at 25 degrees C; Stable. The data set is classed as ADME. Particulars: buffer, 336 h. A digest of the protocol:
as §2

The subject of data set [23] is Rattus norvegicus. Nature of the data set: Antihypertensive activity in conscious spontaneously hypertensive rats 10 hr following 50 mg/kg p.o.; No significant reduction. The settings on record: route oral. It counts as functional.
Data set [24] relates to Rattus norvegicus. Nature of the data set: Antihypertensive activity rating in conscious SHR after 18 hr post dose at 50 mg/kg (po); 0=No significant reduction. It counts as functional.
In data set [25] the test system is Rattus norvegicus. The data set can be described thus: Antihypertensive activity rating in conscious SHR after 24 hr post dose at 10 mg/kg (po); 0=no significant reduction. It counts as functional.
Data set [26] concerns Rattus norvegicus. The data set can be described thus: Antihypertensive activity rating in conscious SHR after 18 hr post dose at 50 mg/kg (po). It counts as functional.
In data set [27] the test system is Rattus norvegicus. The data set can be described thus: Antihypertensive activity rating in conscious SHR after 2 hr post dose at 10 mg/kg (po); Range 10-20%. It counts as functional.
In data set [28] the test system is Rattus norvegicus. Nature of the data set: Antihypertensive activity rating in conscious SHR after 2 hr post dose at 50 mg/kg (po). The data set is classed as functional.

Consider `Cc1ncc2cc(-c3c(Cl)cccc3Cl)c(O)nc2n1`, for which, in data set [1], the Decrease is 10%. In addition, the Activity rating in data set [2] was determined as 10%; in data set [3], 10%; in data set [4], 0%.
As for `Cc1ncc2cc(-c3c(Cl)cccc3Cl)c(NC(=O)c3ccc([N+](=O)[O-])cc3)nc2n1`, the Activity rating in data set [5] and in [6] was 0% each time.
In the case of `Cc1ncc2cc(-c3c(Cl)cccc3Cl)c(NC(=O)c3ccco3)nc2n1`, the solubility is 6600 µg/mL (≈ 16.5 mM) in data set [7] and 220 µg/mL (≈ 0.551 mM) in data set [8]. Further, the pKa in [9] stood at 4.3; in [18] it was 10.7. In addition, the figures for the half-life in [10] and in data set [12] were 360 h and 4 h, respectively. In data set [11], the T1/2 entry was “Stable”. For the same compound, the Activity rating turned out to be 10% in data set [13]; 20% in [14]; 10% in data set [15]; 10% in [16]; 20% in [17]; 0% in [6]. Further, the Decrease in [1] was 27%.
Turning to `Cc1ncc2cc(-c3c(Cl)cccc3Cl)c(N)nc2n1`, the figures for the solubility in data set [7] and in [8] were 4850 µg/mL (≈ 15.9 mM) and 7 µg/mL (≈ 0.0229 mM), respectively. In addition, the T1/2 result in data set [19] and in data set [22] was “Stable” throughout. Besides, the Activity rating in data set [13] is reported as 10%; in data set [20] it was over 30%; in data set [15], 10%; in data set [16], 10%; in [21], over 30%. The Decrease in data set [1] is given as 32%.
`Cc1ncc2cc(-c3c(Cl)cccc3Cl)c(NC(=O)NC(C)(C)C)nc2n1`: the Activity rating in [23], in [24] and in data set [4] was 0% throughout.
Take `CCC(=O)Nc1nc2nc(C)ncc2cc1-c1c(Cl)cccc1Cl`: the Activity rating is on record as 0 in data set [25]; 10% in data set [16]; over 30% in data set [21]; over 30% in data set [26]; 10% in [27]; over 30% in [28]. The Decrease in data set [1] stood at 35%.

As usually defined, the pKa is the pH at which an ionisable group is half protonated. Low values mean a group that gives up its proton readily, high ones a group that holds its proton tightly. Usually half-life stands for the time needed for the level to fall by half in the phase considered.
